Laboratory results: ChEMBL document CHEMBL1240522, “Effect of goniothalamin on the development of Ehrlich solid tumor in mice” (Bioorg Med Chem, 2010)
The source made the active and inactive calls. The calls are words filed in the database; no cut-off is given here.

Tests used:
NCI-H460 = assay: Cytotoxicity against human NCI-H460 cells after 48 hrs by sulforhodamine B assay; format: functional; details: NCI-H460, 48 h
Outline: (§1)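 Cells grown in RPMI 1640 with 5% FBS at 37 °C, 5% CO2, with penicillin/streptomycin. Treated for 48 h with compound in DMSO/RPMI at […]. Fixed with 50% trichloroacetic acid, protein stained with sulforhodamine B and read at 540 nm. TGI (total growth inhibition) obtained by non-linear regression of the concentration–response curves.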

Mus musculus [1] = assay: Antiinflammatory activity in ip dosed BALB/C mouse assessed as inhibition of carrageenan-induced paw edema administered 30 mins before carrageenan challenge measured after 24 hrs by plethysmometer; format: functional, organism-based
Outline: (§2)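 Balb/C mice, n = 8/group. Right hind paw basal volume measured by plethysmometer. Single ip dose in 0.9% saline vehicle, then carrageenan 2.5% injected intraplantar into the right hind footpad 30 min later. Edema taken as measured minus basal volume at 1.5, 3.0, 4.5, 6.0, 24, 48 and 72 h. Expressed as % inhibition vs vehicle ± standard deviation; ANOVA.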

UACC-62 = assay: Cytotoxicity against human UACC62 cells after 48 hrs by sulforhodamine B assay; format: functional; details: UACC-62, 48 h; outline: as §1
[2] = Antitumor activity against mouse EAC cells xenografted in BALB/C mouse assessed as inhibition of increase in tumor volume at 3 mg/kg, ip administered every 3 days measured on day 7 relative to control; format: functional; details: Ehrlich, route intraperitoneal
Outline: (§3)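 Ehrlich cells kept as ascites by weekly ip passage of 5 × 10^5 cells in mice. Balb/C mice (n = 8/group) inoculated with 2.5 × 10^6 cells into the right hind footpad. Dosed ip every third day from day 3, vehicle 0.9% saline. Tumour volume taken as plethysmometer paw volume minus basal, every third day to day 15. Reported as % inhibition vs vehicle ± SD; ANOVA.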

Mus musculus [3] = assay: Antiinflammatory activity in BALB/C mouse assessed as inhibition of carrageenan-induced paw edema at 5 mg/kg, ip administered 30 mins before carrageenan challenge measured before 24 hrs by plethysmometer; format: functional, organism-based; parameters: dose 5 mg/kg; outline: as §2
[4] = Cytotoxicity against human PCO3 cells after 48 hrs by sulforhodamine B assay; format: functional; details: PCO3, 48 h; outline: as §1
[5] = Antitumor activity against mouse EAC cells xenografted in BALB/C mouse assessed as reduction of tumor weight at 3 mg/kg, ip administered every 3 days measured on day 15 relative to control; format: functional; details: Ehrlich, route intraperitoneal
Outline: (§4)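 Ehrlich footpad tumour model in Balb/C mice (n = 8/group, 2.5 × 10^6 cells) with ip dosing every third day from day 3 in 0.9% saline. Mice sacrificed on day 15 and both hind paws weighed. Relative tumour weight = (tumour paw − healthy paw weight)/body weight. Reported as % inhibition vs vehicle ± SD; ANOVA.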

U-251 = assay: Cytotoxicity against human U251 cells after 48 hrs by sulforhodamine B assay; format: functional; details: U-251, 48 h; outline: as §1
786-0 = assay: Cytotoxicity against human 786-0 cells after 48 hrs by sulforhodamine B assay; format: functional; details: 786-0, 48 h; outline: as §1
[6] = Cytotoxicity against human NCI-ADR-RES cells after 48 hrs by sulforhodamine B assay; format: functional; outline: as §1
[7] = Antitumor activity against mouse EAC cells xenografted in BALB/C mouse assessed as inhibition of increase in tumor volume at 3 mg/kg, ip administered every 3 days measured on day 15 relative to control; format: functional; details: Ehrlich, route intraperitoneal; outline: as §3
HT-29 = assay: Cytotoxicity against human HT-29 cells after 48 hrs by sulforhodamine B assay; format: functional; details: HT-29, 48 h; outline: as §1
OVCAR-3 = assay: Cytotoxicity against human OVCAR-3 cells after 48 hrs by sulforhodamine B assay; format: functional; details: OVCAR-3, 48 h; outline: as §1
MCF7 = assay: Cytotoxicity against human MCF7 cells after 48 hrs by sulforhodamine B assay; format: functional; details: MCF7, 48 h; outline: as §1
Mus musculus [8] = assay: Acute toxicity in BALB/C mouse assessed as reduction of body weight at up to 3 mg/kg, ip after 15 days; format: organism-based; parameters: dose 3 mg/kg, route intraperitoneal; details: in vivo, 360 h
Outline: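 Balb/C mice (n = 8/group) carrying Ehrlich footpad tumours, given ip doses every third day from day 3 (four treatments), vehicle 0.9% saline. Animals weighed and watched for toxicity throughout; body-weight loss recorded at the end of the experiment, day 15.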

[9] = Antitumor activity against mouse EAC cells xenografted in BALB/C mouse assessed as inhibition of tumor growth at 10 mg/kg, ip administered every 3 days measured on day 15 relative to control; format: functional; details: Ehrlich, route intraperitoneal
Outline: (§5)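 Ehrlich cells were kept as ascites by weekly peritoneal passage in mice. Balb/C mice (n = 8/group) received 2.5 × 10^6 cells in 60 µL into the right hind footpad. Dosing was intraperitoneal every third day from day 3, with saline 0.9% vehicle. Tumor volume was plethysmometer paw volume minus basal volume, read every third day to day 15, and reported as % inhibition versus vehicle ± SD.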

[10] = Antitumor activity against mouse EAC cells xenografted in BALB/C mouse assessed as inhibition of tumor growth at 10 mg/kg, ip administered every 3 days measured on day 7 relative to control; format: functional; details: Ehrlich, route intraperitoneal; outline: as §5
Mus musculus [11] = assay: Acute toxicity in BALB/C mouse assessed as reduction of body weight at up to 10 mg/kg, ip after 15 days; format: organism-based; parameters: dose 10 mg/kg, route intraperitoneal; details: in vivo, 360 h
Outline: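 Body weight and toxicity signs were tracked in Balb/C mice (n = 8/group) carrying Ehrlich footpad tumors. Dosing was intraperitoneal every third day from day 3 after inoculation, four treatments in total, with saline 0.9% vehicle. Mice were weighed throughout until sacrifice on day 15.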

[12] = Antitumor activity against mouse EAC cells xenografted in BALB/C mouse assessed as reduction of tumor weight at 10 mg/kg, ip administered every 3 days measured on day 15 relative to control; format: functional; details: Ehrlich, route intraperitoneal
Outline: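 Ehrlich cells (2.5 × 10^6 in 60 µL) were injected into the right hind footpad of Balb/C mice (n = 8/group). Dosing was intraperitoneal every third day from day 3, with saline 0.9% vehicle. On day 15 both hind paws were removed and weighed. Relative tumor weight was (tumor paw − healthy paw weight)/body weight, reported as % inhibition versus vehicle ± SD.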

[13] = Antitumor activity against mouse EAC cells xenografted in BALB/C mouse assessed as inhibition of increase in tumor volume at 50 mg/kg, ip administered every 3 days measured on day 13 relative to control; format: functional; details: Ehrlich, route intraperitoneal; outline: as §3
[14] = Antitumor activity against mouse EAC cells xenografted in BALB/C mouse assessed as reduction of tumor weight at 50 mg/kg, ip administered every 3 days measured on day 15 relative to control; format: functional; details: Ehrlich, route intraperitoneal; outline: as §4
[15] = Antitumor activity against mouse EAC cells xenografted in BALB/C mouse assessed as inhibition of increase in tumor volume at 50 mg/kg, ip administered every 3 days measured on day 15 relative to control; format: functional; details: Ehrlich, route intraperitoneal; outline: as §3
Mus musculus [16] = assay: Acute toxicity in BALB/C mouse assessed as reduction of body weight at up to 50 mg/kg, ip after 15 days; format: organism-based; parameters: dose 50 mg/kg, route intraperitoneal; details: in vivo, 360 h
Outline: (§6)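 Balb/C mice (20–35 g) dosed intraperitoneally at 50, 100 and 300 mg/kg. Observed for 4 h, then daily for 14 days, for body weight loss, locomotion, behaviour (agitation, lethargy), respiration, salivation, tearing eyes, cyanosis and mortality.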

Mus musculus [17] = assay: Acute toxicity in BALB/C mouse assessed as mortality at up to 300 mg/kg, ip after 15 days; format: organism-based; parameters: dose 300 mg/kg, route intraperitoneal; details: in vivo, 360 h; outline: as §6
Mus musculus [18] = assay: Acute toxicity in BALB/C mouse assessed as mortality at up to 300 mg/kg, ip after 4 hrs; format: organism-based; parameters: dose 300 mg/kg, route intraperitoneal; details: in vivo; outline: as §6

Row | Compound | TGI (NCI-H460) | TGI (UACC-62) | TGI [4] | TGI (U-251) | TGI (786-0) | TGI [6] | TGI (HT-29) | TGI (OVCAR-3) | TGI (MCF7) | further results
1 | COc1cccc2c1C(=O)c1c(O)c3c(c(O)c1C2=O)C[C@@](O)(C(=O)CO)C[C@@H]3O[C@H]1C[C@H](N)[C@H](O)[C@H](C)O1 [DOXORUBICIN] | 2.37 µM | 0.32 µM | 4.03 µM | 1.42 µM | 7.86 µM | 2.83 µM | 16.4 µM | 10.2 µM | 11 µM | inhibition (Mus musculus [1]): Dose-dependent effect; inhibition in vivo at 3 mg/kg [2]: 42.7%; inhibition (Mus musculus [3]): Active; inhibition in vivo at 3 mg/kg [5]: 28%; inhibition in vivo at 3 mg/kg [7]: 34.7%; Activity (Mus musculus [8]): 2.5 g
2 | O=c1[nH]cc(F)c(=O)[nH]1 [FLUOROURACIL] | – | – | – | – | – | – | – | – | – | inhibition in vivo at 10 mg/kg [9]: 57.6%; inhibition in vivo at 10 mg/kg [10]: 41.7%; Activity (Mus musculus [11]): Non-toxic; inhibition in vivo at 10 mg/kg [12]: 46.1%
3 | O=C1C=CC[C@H](/C=C/c2ccccc2)O1 [GONIOTHALAMIN] | 32.4 µM | 21.6 µM | 13.5 µM | 13.4 µM | 18.6 µM | 1.2 µM | 22 µM | 8.31 µM | 21.7 µM | inhibition in vivo at 50 mg/kg [13]: 21.9%; inhibition in vivo at 50 mg/kg [14]: 25.3%; inhibition in vivo at 50 mg/kg [15]: 37.4%; Activity (Mus musculus [16]): Non-toxic; Activity (Mus musculus [17]): Non-toxic; Activity (Mus musculus [18]): Non-toxic
